Data on 27 compounds can be found in ChEMBL document CHEMBL1131580, “Antihyperglycemic activities of cryptolepine analogues: an ethnobotanical lead structure isolated from Cryptolepis sanguinolenta” (1998).

The subject of assay [1] is 3T3-L1. The assay can be described thus: In vitro glucose transport activity in 3T3-LI adipocytes at 10 uM concentration. It is filed as functional, Mus musculus. Summed up: (§1)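 Differentiated 3T3-L1 adipocytes, no added insulin, treated in triplicate for 18 h with compound at 3, 10 or 30 µM. Glucose transport expressed as % (relative to untreated); values are means of triplicate runs, significance by one-tailed independent Student's t-test.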

Assay [2] deals with 3T3-L1. The assay can be described thus: In vitro glucose transport activity in 3T3-LI adipocytes at 30 uM concentration. It is filed as functional, Mus musculus. The gist of the method:
as §1

The subject of assay [3] is 3T3-L1. The assay can be described thus: In vitro glucose transport activity in 3T3-LI adipocytes at 3 uM concentration. The format is functional, Mus musculus. The gist of the method:
as §1

Assay [4] concerns Mus musculus. In words: Food intake measured in genetically altered obese diabetic mice(db/db) at 100 mg/kg dose. The format is functional. Summed up:
(§2)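 Obese diabetic C57BL/KS-db/db mice, single dose at t = 0, n = 8 per group (n = 5 for parent compound). Body weight recorded per mouse at 0 and 24 h; food intake reported as g/mouse/day. Vehicle used as negative control, metformin as positive control.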

Assay [5] relates to Mus musculus. In words: Change in plasma glucose levels measured in genetically altered obese diabetic mice(db/db) at 100 mg/kg at 3 hr postdose. The format is functional.
Assay [6] deals with Mus musculus. In words: Mean body weight measured in genetically altered obese diabetic mice(db/db) at 100 mg/kg at 0 hr postdose. It is filed as functional. Summed up: as §2
In assay [7] the test system is Mus musculus. The assay can be described thus: Mean body weight measured in genetically altered obese diabetic mice(db/db) at 100 mg/kg at 24 hr postdose. It is filed as functional. The gist of the method: as §2
For assay [8], the system named is Mus musculus. In words: Change in plasma glucose levels measured in genetically altered obese diabetic mice(db/db) at 100 mg/kg at 24 hr postdose. The format is functional.

In the case of `COC(=O)c1c2ccccc2[n+](C)c2c1[nH]c1ccccc12.[I-]`, the Glucose transport is on record as 159% in the assay on 3T3-L1 [1], 371% in the assay on 3T3-L1 [2] and 63% in the assay on 3T3-L1 [3].
On to `[Cl-].c1ccc(C[n+]2c3ccccc3cc3[nH]c4ccccc4c32)cc1`, for which the figures for the Glucose transport with 3T3-L1 [1], in the assay on 3T3-L1 [2] and with 3T3-L1 [3] were 781%, 161% and 611%, respectively. For the same compound, in the assay on Mus musculus [4], the Food intake came to 5.1 g mouse-1 day-1. For the same compound, the Change is recorded as -15% with Mus musculus [5] and -20% in the assay on Mus musculus [8]. Besides, the values for the Mean body weight with Mus musculus [6] and in the assay with Mus musculus [7] were 39.3 g mouse-1 and 38.9 g mouse-1, respectively.
Regarding `C[n+]1c2ccccc2c(Cl)c2[nH]c3cccc(F)c3c21.[Cl-]`, the Glucose transport was 457% with 3T3-L1 [1], 6.4% with 3T3-L1 [2] and 143% with 3T3-L1 [3].
For the compound `C[n+]1c2cccc(Cl)c2c(Cl)c2[nH]c3ccccc3c21.[Cl-]`, the Glucose transport in the assay with 3T3-L1 [1] came out at 282%; in the assay on 3T3-L1 [2] it was 352%; in the assay with 3T3-L1 [3] it was 120%.
The like results for `C[n+]1c2c(c(Sc3ccc(Cl)cc3)c3ccccc31)Cc1ccccc1-2.O=S(=O)([O-])C(F)(F)F` were, in that order, 110%, 122% and 108%.
On to `C[n+]1c2ccc(F)cc2cc2[nH]c3ccccc3c21.[Cl-]`, for which the Glucose transport with 3T3-L1 [1] was 360%; with 3T3-L1 [2] it was 443%; in the assay on 3T3-L1 [3] it was 253%. In the assay on Mus musculus [4], this compound yielded a Food intake of 0.5 g mouse-1 day-1. Also, the Change is -42.5% in the assay with Mus musculus [5] and -34.5% in the assay with Mus musculus [8]. For the same compound, the Mean body weight in the assay with Mus musculus [6] is listed as 43.8 g mouse-1; in the assay on Mus musculus [7], 41.9 g mouse-1.
As for `C[n+]1c2ccccc2cc2[n-]c3ccccc3c21.Cl` [CRYPTOLEPINE HYDROCHLORIDE], the Glucose transport in the assay with 3T3-L1 [1] worked out at 305%; with 3T3-L1 [2], 359%; in the assay on 3T3-L1 [3], 148%. In the assay with Mus musculus [4], this compound had a Food intake of 0.9 g mouse-1 day-1. For the same compound, the Change with Mus musculus [5] is given as -16.4%; in the assay on Mus musculus [8], -43.1%. The figures for the Mean body weight in the assay on Mus musculus [6] and in the assay with Mus musculus [7] were 41 g mouse-1 and 39.8 g mouse-1, respectively.
Consider `C[n+]1c2ccccc2c(I)c2[nH]c3ccc(F)cc3c21.[Cl-]`, for which the Glucose transport with 3T3-L1 [1] came out at 117%; in the assay on 3T3-L1 [2] it was 0.92%; in the assay with 3T3-L1 [3] it was 115%. For the same compound, in the assay with Mus musculus [4], the Food intake worked out at 2.7 g mouse-1 day-1. The values for the Change in the assay with Mus musculus [5] and in the assay on Mus musculus [8] were -33.1% and -13.2%, respectively. In addition, the Mean body weight stood at 42.2 g mouse-1 in the assay on Mus musculus [6] and 41.8 g mouse-1 with Mus musculus [7].
For the compound `C[n+]1c2ccc(F)cc2c(Cl)c2[nH]c3ccccc3c21.[Cl-]`, the Glucose transport stood at 224% with 3T3-L1 [1], 3.3% in the assay on 3T3-L1 [2] and 142% with 3T3-L1 [3].
Take `C[n+]1c2c(c(Cl)c3ccccc31)Cc1ccccc1-2.O=S(=O)([O-])C(F)(F)F`: the figures for the Glucose transport in the assay with 3T3-L1 [1], in the assay with 3T3-L1 [2] and in the assay with 3T3-L1 [3] were 119%, 297% and 125%, respectively.
For `C[n+]1c2ccccc2c(Sc2ccc(Cl)cc2)c2oc3ccccc3c21.O=S(=O)([O-])C(F)(F)F`, in that order: 142%, 141% and 118%.
Consider `C[n+]1c2ccccc2c(Cl)c2[nH]c3ccccc3c21.[Cl-]`, for which the Glucose transport with 3T3-L1 [1] came to 101%; in the assay on 3T3-L1 [2] it was 0.33%; in the assay on 3T3-L1 [3], 107%.
Consider `C[n+]1c2ccccc2c(Cl)c2[nH]c3cc(F)ccc3c21.[Cl-]`, for which the Glucose transport in the assay with 3T3-L1 [1] turned out to be 159%; with 3T3-L1 [2] it was 6%; in the assay with 3T3-L1 [3], 107%.
For `C[n+]1c2ccc(F)cc2c(Oc2ccccc2)c2[nH]c3ccccc3c21.[Cl-]`, the Glucose transport in the assay with 3T3-L1 [1] was 207%; with 3T3-L1 [2], 0.39%; in the assay on 3T3-L1 [3], 140%. Further, the Food intake with Mus musculus [4] is on record as 1.6 g mouse-1 day-1. Moreover, the Change in the assay with Mus musculus [5] is recorded as -11.8%; with Mus musculus [8], -7.5%. The Mean body weight in the assay with Mus musculus [6] came to 46.6 g mouse-1; in the assay on Mus musculus [7], 45.2 g mouse-1.
Regarding `Fc1ccc(C[n+]2c3ccccc3cc3[nH]c4ccccc4c32)cc1.[Cl-]`, the Glucose transport with 3T3-L1 [1] stood at 248%; in the assay with 3T3-L1 [2], 323%; in the assay with 3T3-L1 [3] it was 168%. Besides, the Food intake in the assay on Mus musculus [4] is 3.1 g mouse-1 day-1. Further, the results for the Change in the assay with Mus musculus [5] and with Mus musculus [8] were -36.3% and -9.7%, respectively. In addition, the Mean body weight in the assay on Mus musculus [6] came to 40.2 g mouse-1; with Mus musculus [7] it was 39 g mouse-1.
As for `C[n+]1c2ccccc2c(Cl)c2oc3ccccc3c21.O=S(=O)([O-])C(F)(F)F`, the Glucose transport in the assay with 3T3-L1 [1] is 114%; in the assay on 3T3-L1 [2] it was 107%; in the assay with 3T3-L1 [3] it was 119%. The compound also came in with a Food intake in the assay with Mus musculus [4] of 4.9 g mouse-1 day-1. Moreover, the figures for the Change in the assay with Mus musculus [5] and in the assay on Mus musculus [8] were -17.9% and -20.8%, respectively. In addition, the Mean body weight turned out to be 40.6 g mouse-1 with Mus musculus [6] and 41.1 g mouse-1 with Mus musculus [7].
In the case of `C[n+]1c2ccc(Cl)cc2c(Cl)c2[nH]c3ccccc3c21.[Cl-]`, the Glucose transport in the assay on 3T3-L1 [1] was 138%; in the assay on 3T3-L1 [2], 215%; in the assay with 3T3-L1 [3] it was 108%.
For the compound `C[n+]1c2ccc(F)cc2c(Nc2ccccc2)c2[nH]c3ccccc3c21.[Cl-]`, the Glucose transport in the assay with 3T3-L1 [1] was found to be 208%; with 3T3-L1 [2], 0.9%; in the assay with 3T3-L1 [3] it was 325%. Further, the Food intake with Mus musculus [4] is 3.2 g mouse-1 day-1. Further, the Change with Mus musculus [5] was -10.5%; in the assay on Mus musculus [8] it was -10.7%. The figures for the Mean body weight with Mus musculus [6] and in the assay on Mus musculus [7] were 44.8 g mouse-1 and 44.2 g mouse-1, respectively.
In the case of `C[n+]1c2ccc(F)cc2c(Sc2ccc(Cl)cc2)c2[nH]c3ccccc3c21.[Cl-]`, the Glucose transport with 3T3-L1 [1] turned out to be 154%; in the assay on 3T3-L1 [2], 13%; in the assay on 3T3-L1 [3] it was 128%.
In the case of `C[n+]1c2ccccc2cc2[nH]c3cc(Cl)c(Br)cc3c21.[Cl-]`, the Glucose transport came out at 127% with 3T3-L1 [1], 0.1% in the assay on 3T3-L1 [2] and 104% with 3T3-L1 [3]. For the same compound, in the assay with Mus musculus [4], the Food intake is 2.8 g mouse-1 day-1. Also, the Change in the assay with Mus musculus [5] is -33%; in the assay with Mus musculus [8] it was -18.9%. Further, the Mean body weight in the assay on Mus musculus [6] came to 45.5 g mouse-1; with Mus musculus [7] it was 44.6 g mouse-1.
Regarding `C[n+]1c2ccccc2cc2[nH]c3ccccc3c21.[I-]` [CRYPTOLEPTINE IODIDE], the Glucose transport with 3T3-L1 [1] is reported as 163%; with 3T3-L1 [2], 287%; in the assay with 3T3-L1 [3] it was 134%.
As to `C[n+]1c2ccc(F)cc2c(-c2ccccc2)c2[nH]c3ccccc3c21.[Cl-]`, the figures for the Glucose transport with 3T3-L1 [1], with 3T3-L1 [2] and in the assay with 3T3-L1 [3] were 215%, 116% and 281%, respectively. In addition, the Food intake in the assay with Mus musculus [4] came out at 5.1 g mouse-1 day-1. Further, the Change with Mus musculus [5] is reported as -11.2%; in the assay with Mus musculus [8], -4.9%. For the same compound, the results for the Mean body weight in the assay on Mus musculus [6] and with Mus musculus [7] were 40.5 g mouse-1 and 40.4 g mouse-1, respectively.
On to `C[n+]1c2ccccc2c(Cl)c2[nH]c3ccc(-c4ccccc4)cc3c21.[Cl-]`, for which the Glucose transport with 3T3-L1 [1] is listed as 190%; with 3T3-L1 [2] it was 16%; in the assay on 3T3-L1 [3] it was 122%.
For `COc1cccc2cc3[nH]c4ccccc4c3[n+](C)c12.[Cl-]`, the Glucose transport was found to be 486% with 3T3-L1 [1], 543% in the assay on 3T3-L1 [2] and 237% with 3T3-L1 [3]. In the assay on Mus musculus [4], this compound displayed a Food intake of 2 g mouse-1 day-1. The Change in the assay with Mus musculus [5] is recorded as -8.3%; in the assay with Mus musculus [8], -58.3%. Also, the Mean body weight in the assay on Mus musculus [6] was 38.4 g mouse-1; in the assay with Mus musculus [7] it was 37.1 g mouse-1.
Consider `C[n+]1c2ccccc2c(Cl)c2sc3ccccc3c21.O=S(=O)([O-])C(F)(F)F`, for which the Glucose transport in the assay on 3T3-L1 [1] was 100%; in the assay on 3T3-L1 [2], 110%; in the assay on 3T3-L1 [3] it was 96%.
Regarding `C[n+]1c2ccccc2c(I)c2[nH]c3c(F)cccc3c21.[Cl-]`, the Glucose transport with 3T3-L1 [1] was found to be 255%; with 3T3-L1 [2] it was 0.1%; with 3T3-L1 [3] it was 129%. Also, the Food intake with Mus musculus [4] is 0.7 g mouse-1 day-1. Besides, the values for the Change in the assay on Mus musculus [5] and in the assay on Mus musculus [8] were 19.9% and -32.9%, respectively. For the same compound, the Mean body weight in the assay on Mus musculus [6] is given as 43.4 g mouse-1; in the assay with Mus musculus [7], 41.4 g mouse-1.
On to `COC(=O)c1c2ccccc2[n+](C)c2c3ccccc3n(C)c12.[I-]`, for which the Glucose transport is recorded as 207% with 3T3-L1 [1], 260% in the assay on 3T3-L1 [2] and 155% in the assay with 3T3-L1 [3].
